Measured values reported in ChEMBL document CHEMBL1121809, “Cyclic guanidines. 14. Imidazo[1,2-a]thienopyrimidin-2-one derivatives as blood platelet aggregation inhibitors” (J Med Chem, 1981).
Several values for one entry are separate records, joined by “and”; a condition that tells them apart may be missing. Equal values may be shown once.

How the values were obtained:
[1] = system: Rattus norvegicus; experiment: Effect on systolic blood pressure in rat after an oral dose at 50 mg/kg (1h after dose); assay type: functional, Artery
Procedure, shortened: (§1)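 Male Wistar-Imamichi rats, 250 g, were given the compound orally at (50 mg/7.5 mL)/kg as a suspension in 0.5% CMC or 0.5% Tween 80. Systolic pressure and heart rate were taken by tail-cuff after prewarming at 55–60 °C for 3 min, before dosing and at set times after. Five rats per group, mean ± SD. Pressure is reported as decrease and heart rate as percent change.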

[2] = system: Rattus norvegicus; experiment: Effect on heart rate in rat after an oral dose at 50 mg/kg (1h after dose); assay type: functional; procedure, shortened: as §1
[3] = system: Rattus norvegicus; experiment: (§2) Ex vivo inhibition of collagen-induced blood platelet aggregation in rat was measured 2 hr after oral administration of 50 mg/kg; assay type: functional
Procedure, shortened: (§3)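 Overnight-fasted rats were dosed orally at (50 mg/10 mL)/kg in 0.5% Tween 80; controls got vehicle at 10 mL/kg. PRP was made from carotid citrated blood 2 h later under pentobarbital. Collagen suspension (absorbance 0.270 at 420 nm) drove aggregation at 30 °C, 1100 rpm. Read-out was the initial maximal rate of absorbance fall (ΔA/min). Inhibition percent is versus controls; 5–7 rats, mean ± SD.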

[4] = system: Rattus norvegicus; experiment: Effect on heart rate in rat after an oral dose at 50 mg/kg; assay type: functional; procedure, shortened: as §1
[5] = system: Rattus norvegicus; experiment: Effect on heart rate in rat after an oral dose at 50 mg/kg (3h after dose); assay type: functional; procedure, shortened: as §1
[6] = system: Rattus norvegicus; experiment: Effect on heart rate in rat after an oral dose at 50 mg/kg (4h after dose); assay type: functional; procedure, shortened: as §1
[7] = species: Rattus norvegicus; experiment: In vitro inhibition of collagen-induced blood platelet aggregation; assay type: functional
Procedure, shortened: (§4)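 Rat PRP (about 5 × 10⁵ platelets/μL) was preincubated with compound added in saline or MeOH. Aggregation was started with bovine tendon collagen suspension in Tris buffer (absorbance 0.270 at 420 nm; lag 2–3 min). Read at 30 °C, 1100 rpm, as initial maximal rate ΔA/min. EC50 is the concentration giving 50% inhibition.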

[8] = system: Rattus norvegicus; experiment: Ex vivo inhibition of collagen-induced blood platelet aggregation in rat was measured 2 hr after administration of vehical alone; assay type: functional; procedure, shortened: as §3
[9] = system: Rattus norvegicus; experiment: Effect on systolic blood pressure in rat after an oral dose at 50 mg/kg (3h after dose); assay type: functional, Artery; procedure, shortened: as §1
[10] = system: Rattus norvegicus; experiment: Effect of compound on heart rate in rat after an oral dose at 50 mg/kg (5h after dose); assay type: functional; procedure, shortened: as §1
[11] = system: Rattus norvegicus; experiment: Effect on systolic blood pressure in rat after an oral dose at 50 mg/kg; assay type: functional, Artery; procedure, shortened: as §1
[12] = system: Rattus norvegicus; experiment: Effect of compound on systolic blood pressure in rat after an oral dose at 50 mg/kg (24h after dose); assay type: functional, Artery; procedure, shortened: as §1
[13] = system: Rattus norvegicus; experiment: Effect on systolic blood pressure in rat after an oral dose at 50 mg/kg (6h after dose); assay type: functional, Artery; procedure, shortened: as §1
[14] = system: Rattus norvegicus; experiment: Effect on systolic blood pressure in rat after an oral dose at 50 mg/kg (4h after dose); assay type: functional, Artery; procedure, shortened: as §1
[15] = system: Rattus norvegicus; experiment: Effect of compound on heart rate in rat after an oral dose at 50 mg/kg (6h after dose); assay type: functional; procedure, shortened: as §1
[16] = species: Rattus norvegicus; experiment: In vitro inhibition of ADP-induced blood platelet aggregation; assay type: functional
Procedure, shortened: (§5)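 Rat carotid citrated blood was spun at 230g for 7 min to give PRP, adjusted with PPP to about 5 × 10⁵ platelets/μL. Compound in saline or MeOH was added before 10 μM ADP in Tris-HCl/NaCl pH 7.4 with CaCl₂. Aggregation was read at 30 °C, 1100 rpm, as maximal ΔA. EC50 is the concentration giving 50% inhibition.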

[17] = system: Rattus norvegicus; experiment: Effect on systolic blood pressure in rat after an oral dose at 50 mg/kg (5h after dose); assay type: functional, Artery; procedure, shortened: as §1
[18] = system: Rattus norvegicus; experiment: Ex vivo inhibition of ADP-induced blood platelet aggregation in rat was measured 2 hr after administration of vehical alone (delta A/min *10e 3); assay type: functional
[19] = system: Rattus norvegicus; experiment: Effect of compound on heart rate in rat after an oral dose at 50 mg/kg; assay type: functional; procedure, shortened: as §1
[20] = system: Rattus norvegicus; experiment: Effect of compound on systolic blood pressure in rat after an oral dose at 50 mg/kg (1h after dose); assay type: functional, Artery; procedure, shortened: as §1
[21] = Inhibition ofADP-induced blood platelet aggregation in human; assay type: functional
Procedure, shortened: (§6)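 In vitro platelet aggregation test. EC50 was estimated from the inhibition rate at three to six compound concentrations and given as the mean of two to three experiments.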

[22] = system: Rattus norvegicus; experiment: Inhibition of ADP-induced blood platelet aggregation in rat given vehicle at an oral dose of 50 mg/kg (delta A/min *10e 3); assay type: functional
[23] = system: Rattus norvegicus; experiment: Effect of compound on heart rate in rat after an oral dose at 50 mg/kg (24h after dose); assay type: functional; procedure, shortened: as §1
[24] = species: Rattus norvegicus; experiment: Inhibition of ADP-induced blood platelet aggregation in rat; assay type: functional; procedure, shortened: as §5
[25] = species: Rattus norvegicus; experiment: Inhibition of arachidonic acid-induced blood platelet aggregation in rat; assay type: functional
Procedure, shortened: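 Rat PRP was stimulated with arachidonic acid at 30 °C under stirring, with compound added before the agonist. EC50 was estimated from inhibition at three to six concentrations and is the mean of two to three experiments.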

[26] = system: Rattus norvegicus; experiment: as §2; assay type: functional; procedure, shortened: as §3
[27] = system: Rattus norvegicus; experiment: Inhibition of collagen-induced blood platelet aggregation in rat was measured given vehicle at an oral dose of 50 mg/kg (delta A/min *10e 3); assay type: functional; procedure, shortened: as §3
[28] = Inhibition of ADP-induced blood platelet aggregation in human; assay type: functional
Procedure, shortened: (§7)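 In vitro aggregation used human platelets. EC50 was estimated from inhibition at three to six compound concentrations and is the mean of two to three experiments.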

[29] = species: Oryctolagus cuniculus; experiment: Inhibition of serotonin/epinephrine-induced blood platelet aggregation in rabbit; assay type: functional; procedure, shortened: as §6
[30] = Inhibition of collagen-induced blood platelet aggregation in human; assay type: functional; procedure, shortened: as §7
[31] = species: Rattus norvegicus; experiment: Inhibition of thrombin-induced blood platelet aggregation in rat; assay type: functional
Procedure, shortened: (§8)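 Rat PRP was prepared from citrated carotid blood of male Wistar-Imamichi rats (250 g) under pentobarbital anesthesia, spun at 230g for 7 min, and adjusted with PPP to about 5 × 10⁵ platelets/μL. Aggregation was read turbidimetrically at 30 °C with 1100 rpm stirring. Compound in saline or MeOH was added before the agonist. EC50 was estimated from inhibition at three to six concentrations, as the mean of two to three experiments.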

[32] = system: Rattus norvegicus; experiment: Inhibition of ADP-induced blood platelet aggregation in rat given compound at an oral dose of 50 mg/kg (delta A/min *10e 3); assay type: functional
[33] = species: Rattus norvegicus; experiment: Inhibition of collagen-induced blood platelet aggregation in rat; assay type: functional; procedure, shortened: as §4
[34] = system: Rattus norvegicus; experiment: Inhibition of collagen-induced blood platelet aggregation in rat was measured given compound at an oral dose of 50 mg/kg (delta A/min *10e 3); assay type: functional; procedure, shortened: as §3
[35] = system: Rattus norvegicus; experiment: Effect of compound on heart rate in rat after an oral dose at 50 mg/kg/5h after dose); assay type: functional; procedure, shortened: as §1
[36] = system: Rattus norvegicus; experiment: Effect of compound on heart rate in rat after an oral dose at 50 mg/kg (2h after dose); assay type: functional; procedure, shortened: as §1
[37] = species: Rattus norvegicus; experiment: Inhibition of thrombin-induced blood platelet aggregation in rat; Not mention; assay type: functional; procedure, shortened: as §8
[38] = system: Rattus norvegicus; experiment: Effect of compound on heart rate in rat after an oral dose at 50 mg/kg (24h after dose); Not mention; assay type: functional, organism-based; parameters: dose 50 mg/kg; procedure, shortened: as §1

Row | Structure (SMILES) | Decrease in blood pressure [1] | Change in heart rate [2] [%] | Delta A/min [3] | Initial heart rate [4] [bts min-1] | Change in heart rate [5] [%] | Change in heart rate [6] [%] | EC50 [7] [nM] | Delta A/min [8] | Decrease in blood pressure [9] | Change in heart rate [10] [%] | Initial blood pressure [11] [mmHg] | Decrease in blood pressure [12] | Decrease in blood pressure [13] | Decrease in blood pressure [14] | Change in heart rate [15] [%] | EC50 [16] [nM] | Decrease in blood pressure [17] | Change in heart rate [19] [%] | EC50 [21] | EC50 [24] [nM] | further results
1 | O=C1CN2Cc3c(ccc(Cl)c3Cl)N=C2N1 [ANAGRELIDE] | 11 | 28 | 0.126 ΔA/min | 377 | 31 | 37 | 20 | 0.188 | 16 | 31 | 130 | 13 | 14 | 14 | 33 | 800 | 14 |  |  |  | Delta A/min [18]: 150
2 | CN(C(=O)CCCOc1ccc2[nH]c(=O)ccc2c1)C1CCCCC1 [CILOSTAMIDE] | 1 | 22 |  |  | 20 | 21 | 1200 |  | -1 |  | 125 |  |  |  |  | 12000 | -1 | 26 |  |  | 
3 | Cl.O=C1CN2Cc3c(sc4c3CCCC4)N=C2N1 |  | 4 |  | 467 | 8 | 12 | 70 |  | 8 | 9 | 122 | 4 | 6 | 8 |  | 2000 | 9 | 9 | 2200 nM | 2000 | Decrease in blood pressure [20]: 4; Delta A/min [22]: 115; Change in heart rate [23]: -1%; EC50 [25]: 500 nM; Delta A/min [26]: 0; Delta A/min [27]: 156; EC50 [28]: 2200 nM; EC50 [29]: 3000 nM; EC50 [30]: 1200 nM and 400 nM; EC50 [31]: 3000 nM; Delta A/min [32]: 141; EC50 [33]: 70 nM; Delta A/min [34]: 0
4 | Cc1cccc2c1CN1CC(=O)NC1=N2 | 23 | 18 |  | 464 | 17 |  | 800 | 0.244 | 26 |  |  | 12 | 35 |  | 19 | 5000 | 34 |  | 1700 nM and 10000 nM |  | Change in heart rate ([23]; 50 mg/kg): 19% and -1%; Change in heart rate [35]: 18%; EC50 [25]: 500 nM; Delta A/min [26]: 0.11 ΔA/min; EC50 [29]: 3000 nM; EC50 [30]: 700 nM; Change in heart rate [36]: 20%; EC50 [31]: 3000 nM
5 | CC1C(=O)NC2=Nc3sc4c(c3CN21)CCCC4.Cl (stereo not given) | 24 | 5 | 0.002 ΔA/min | 440 | 2 | 4 | 600 | 0.18 | 14 | 4 | 128 |  |  | 11 |  | 48000 | 4 |  |  | 48000 | EC50 [37]: Not mention; Change in heart rate [38]: Not mention
